Laboratory results: ChEMBL document CHEMBL4725436, “Gibberellin JRA-003: A Selective Inhibitor of Nuclear Translocation of IKKα” (ACS Med Chem Lett, 2020)
Activity calls are given as the source filed them. The rule behind the calls is not given here.

Tests used:
[1] = biological target: T1, Inhibitor of nuclear factor kappa-B kinase subunit alpha (Homo sapiens) (UniProt O15111); experiment: Inhibition of IKKalpha in human HeLa cells assessed as reduction in IL-1 beta-stimulated IKK alpha nuclear translocation at 10 uM pretreated with compound for 4 hrs followed by stimulation with IL-1 beta for 1 hr by immunohistochemical staining/confocal microscopy; assay type: cell-based
T1 sequence (whole entry): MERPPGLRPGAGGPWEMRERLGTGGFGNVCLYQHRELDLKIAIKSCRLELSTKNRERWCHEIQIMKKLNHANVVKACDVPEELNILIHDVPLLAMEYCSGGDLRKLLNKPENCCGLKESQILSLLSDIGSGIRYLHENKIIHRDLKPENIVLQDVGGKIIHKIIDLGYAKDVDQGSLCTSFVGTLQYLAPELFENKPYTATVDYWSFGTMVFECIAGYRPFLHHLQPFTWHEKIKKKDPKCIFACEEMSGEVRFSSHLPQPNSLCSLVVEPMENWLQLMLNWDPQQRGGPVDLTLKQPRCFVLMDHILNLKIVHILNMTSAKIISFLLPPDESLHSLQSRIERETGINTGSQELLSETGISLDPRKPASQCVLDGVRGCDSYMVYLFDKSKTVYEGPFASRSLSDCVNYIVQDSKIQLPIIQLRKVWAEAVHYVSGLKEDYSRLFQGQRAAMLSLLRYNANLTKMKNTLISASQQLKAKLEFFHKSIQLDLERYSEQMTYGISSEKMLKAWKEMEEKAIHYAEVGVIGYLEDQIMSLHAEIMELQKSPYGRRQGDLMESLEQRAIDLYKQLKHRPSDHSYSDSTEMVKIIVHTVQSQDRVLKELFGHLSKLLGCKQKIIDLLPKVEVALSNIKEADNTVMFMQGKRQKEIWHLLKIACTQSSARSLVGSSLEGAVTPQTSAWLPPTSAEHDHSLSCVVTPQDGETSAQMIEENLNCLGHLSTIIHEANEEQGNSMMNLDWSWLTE
Method in brief: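 HeLa cells were pretreated with DMSO or test agent for 4 h, then stimulated with IL-1β (or vehicle) for 1 h. NF-κB pathway members were immunostained with AF488-tagged antibodies, nuclei were counterstained with DAPI, and compartmental localization was imaged by confocal microscopy.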

[2] = biological target: T2, Inhibitor of nuclear factor kappa-B kinase subunit beta (Homo sapiens) (UniProt O14920); experiment: Inhibition of IKK beta nuclear translocation in human HEK-293T cells assessed as reduction in IKK beta level in nucleus at 15 uM pretreated with compound for 1 hr followed by stimulation with IL-1 beta for 3 hrs by western blot analysis; assay type: subcellular
T2 sequence (whole entry): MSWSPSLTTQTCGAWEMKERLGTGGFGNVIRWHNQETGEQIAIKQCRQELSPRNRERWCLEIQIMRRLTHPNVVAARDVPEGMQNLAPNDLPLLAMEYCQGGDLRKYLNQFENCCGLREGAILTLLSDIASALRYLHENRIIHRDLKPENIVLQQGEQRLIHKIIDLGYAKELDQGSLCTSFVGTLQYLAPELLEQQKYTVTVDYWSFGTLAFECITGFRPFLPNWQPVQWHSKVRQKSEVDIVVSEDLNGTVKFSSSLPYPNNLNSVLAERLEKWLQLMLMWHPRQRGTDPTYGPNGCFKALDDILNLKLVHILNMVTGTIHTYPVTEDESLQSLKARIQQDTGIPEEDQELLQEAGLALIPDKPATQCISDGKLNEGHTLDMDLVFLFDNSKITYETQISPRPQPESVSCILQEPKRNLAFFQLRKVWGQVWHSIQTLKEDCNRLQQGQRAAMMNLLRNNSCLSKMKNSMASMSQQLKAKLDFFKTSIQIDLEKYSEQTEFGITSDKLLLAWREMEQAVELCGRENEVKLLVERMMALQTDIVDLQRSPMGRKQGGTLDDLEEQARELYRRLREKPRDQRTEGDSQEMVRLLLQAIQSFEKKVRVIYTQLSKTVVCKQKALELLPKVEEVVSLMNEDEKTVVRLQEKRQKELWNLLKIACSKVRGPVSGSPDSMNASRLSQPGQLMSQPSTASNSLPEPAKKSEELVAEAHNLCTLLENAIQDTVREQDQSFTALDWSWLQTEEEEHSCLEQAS
Method in brief: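 HEK 293T cells were pretreated with vehicle or test agent, then stimulated with IL-1β (or vehicle). Cells were lysed and nuclei separated, and the cytosolic and nuclear fractions were each probed for IKKα and IKKβ by Western blotting.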

[3] = Selectivity index, ratio of IC50 for human Hs578Bst cells to EC50 for human CA46 cells measured after 24 hrs by CellTiter-Glo luminescent assay; assay type: toxicity; details: Hs578Bst cells (IC50) versus CA46 cells (EC50)
Method in brief: (§1)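 High-throughput viability screen of test agents across a panel of 22 cancerous and noncancerous human cell lines. Viability was read by CellTiter-Glo luminescence.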

[4] = Selectivity index, ratio of IC50 for human Hs578Bst cells to EC50 for human HS578T cells measured after 24 hrs by CellTiter-Glo luminescent assay; assay type: toxicity; details: Hs578Bst cells (IC50) versus HS578T cells (EC50); method in brief: as §1
[5] = Cytotoxicity against human Hs578Bst cells assessed as reduction in cell viability measured after 24 hrs by CellTiter-Glo luminescent assay; assay type: cell-based; method in brief: as §1
[6] = Selectivity index, ratio of IC50 for human Hs578Bst cells to EC50 for human HCC1599 cells measured after 24 hrs by CellTiter-Glo luminescent assay; assay type: toxicity; details: Hs578Bst cells (IC50) versus HCC1599 cells (EC50); method in brief: as §1

inhibition [1]: Active | inhibition [2]: Active
SMILES: C=C1C[C@]23C[C@@]1(O)CC[C@H]2[C@@]12C=CC(=O)[C@@](C)(C(=O)O1)[C@H]2[C@@H]3C(=O)OC
selectivity ratio at 24 h [3]: 500 | selectivity ratio at 24 h [4]: 500 | IC50 [5]: > 10 µM | selectivity ratio at 24 h [6]: 500
